The values below come from ChEMBL document CHEMBL5107946, “SF5- and SCF3-substituted tetrahydroquinoline compounds as potent bactericidal agents against multidrug-resistant persister Gram-positive bacteria” (RSC Med Chem, 2021).

For orientation: MIC means the smallest concentration in the dilution series that meets the test's criterion for growth inhibition. Usually MBC stands for the smallest concentration meeting the test's criterion for killing.

The subject of assay [1] is Staphylococcus aureus. Nature of the assay: Antibacterial activity against methicillin-resistant Staphylococcus aureus ST239 (ARLG 1644) assessed as bacterial growth inhibition incubated for 18 to 20 hrs by CLSI based broth microdilution assay. The assay is classed as functional. Conditions: time 18-20 hrs. A digest of the protocol:
(§1)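 CLSI broth microdilution; compounds and control antibiotics made up at 10 mg mL−1 in DMSO (stock), serially diluted 1:2 across the plate. Inoculum adjusted to 0.5 McFarland, then diluted 1:100 into wells. Plates incubated static at 37 °C for 18–20 h before MIC read.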
In general terms: Broth dilution looks for growth in wells or tubes with falling amounts of substance.

The subject of the next assay is Cell membrane. Nature of the assay: Induction of cell membrane disruption in Staphylococcus aureus ATCC 25923 at 4 ug/ml incubated for 4 hrs by scanning electron microscopy. The settings on record: dose 4.0 µg/ml. A digest of the protocol: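 Cells grown overnight in TSB, diluted 1:100 and grown to OD600 0.4, then treated for 4 h; bithionol 10 μg mL−1 as positive control, DMSO as negative control. Fixed in chilled 2.5% glutaraldehyde in 0.1 M cacodylate, post-fixed in 1% OsO4, ethanol-dehydrated, dried with HMDS and platinum-coated. Imaged at 5 kV.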

The next assay concerns Enterococcus faecium. Nature of the assay: Bactericidal activity against vancomycin-resistant Enterococcus faecium ATCC 700221 assessed as reduction in colony forming unit incubated for 20 hrs. Conditions: ATCC 700221, 20 h.
Assay [2] relates to Staphylococcus aureus. Put plainly: Antibacterial activity against methicillin-resistant Staphylococcus aureus USA300 (ARLG 1570) assessed as bacterial growth inhibition incubated for 18 to 20 hrs by CLSI based broth microdilution assay. The assay is classed as functional. Conditions: time 18-20 hrs. A digest of the protocol: as §1
Assay [3] has as its system Staphylococcus aureus. Nature of the assay: Antibacterial activity against Staphylococcus aureus ATCC 25923 assessed as bacterial growth inhibition incubated for 18 to 20 hrs by CLSI based broth microdilution assay. Type of assay: functional. Conditions: time 18-20 hrs. The gist of the method:
as §1

Assay [4] relates to Staphylococcus aureus. Nature of the assay: Antibacterial activity against methicillin-resistant Staphylococcus aureus ST1312 (ARLG 1649) assessed as bacterial growth inhibition incubated for 18 to 20 hrs by CLSI based broth microdilution assay. Type of assay: functional. The settings on record: time 18-20 hrs. The gist of the method: as §1
Another assay concerns Enterococcus faecalis. Put plainly: Bactericidal activity against Enterococcus faecalis ATCC 29212 assessed as reduction in colony forming unit incubated for 20 hrs. Type of assay: functional. A digest of the protocol:
(§2)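 Follows the broth microdilution MIC plate. 4 μL taken from each well without growth, spotted in duplicate on tryptic soy agar and incubated static at 37 °C for 20 h. MBC taken as the concentration giving 99.9% reduction in CFU.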

In assay [5] the test system is Listeria monocytogenes. Put plainly: Antibacterial activity against Listeria monocytogenes ATCC 19115 assessed as bacterial growth inhibition incubated for 18 to 20 hrs by CLSI based broth microdilution assay. Conditions: time 18-20 hrs. Type of assay: functional. A digest of the protocol:
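MIC by CLSI broth microdilution. Compounds were made as 10 mg mL−1 DMSO stocks and serially diluted 1:2. Inoculum was set to 0.5 McFarland and diluted 1:100 into the wells. Plates were incubated static at 37 °C for 18–20 h before reading the MIC.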

Assay [6] relates to Staphylococcus aureus. Put plainly: Bactericidal activity against persister methicillin-resistant Staphylococcus aureus ATCC 33592 assessed as reduction in colony forming unit at 4 x MIC incubated for 6 hrs by Time-kill analysis. Type of assay: functional, organism-based. The gist of the method: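 Stationary-phase (persister) time-kill. Overnight TSB culture diluted 1 in 10 in TSB directly (about 2.92 × 10^6 CFU per mL), with no regrowth step. Exposed at 1× or 4× MIC in triplicate at 37 °C. Samples taken at 0, 2, 4 and 6 h, serially diluted in PBS, plated on TSA in duplicate and incubated 18–24 h.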

Assay [7] has as its system Staphylococcus aureus. Nature of the assay: Antibacterial activity against methicillin-resistant Staphylococcus aureus USA300 assessed as bacterial growth inhibition incubated for 18 to 20 hrs by CLSI based broth microdilution assay. The assay is classed as functional. Conditions: time 18-20 hrs. The gist of the method: as §1
Assay [8] concerns Listeria monocytogenes. Put plainly: Bactericidal activity against Listeria monocytogenes ATCC 19115 assessed as reduction in colony forming unit incubated for 20 hrs. The assay is classed as functional. A digest of the protocol: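 MBC: after the MIC assay, 4 μL from wells with no growth were spotted in duplicate on TSA. Plates were incubated static at 37 °C for 20 h. MBC was taken as a 99.9% reduction in CFU.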

The subject of assay [9] is Staphylococcus aureus. Put plainly: Bactericidal activity against methicillin-resistant Staphylococcus aureus ATCC 33592 assessed as reduction in colony forming unit incubated for 20 hrs. The assay is classed as functional. A digest of the protocol: as §2

Converted amounts (≈) assume the structure as drawn. The source made the active and inactive calls.

As for `FC(F)(F)c1n[nH]cc1[C@@H]1Nc2ccc(S(F)(F)(F)(F)F)cc2[C@H]2[C@@H]3CC[C@@H](C3)[C@H]21`, the MIC in the assay on Staphylococcus aureus [1] came to 2 µg/mL (≈ 4.35 µM); in the assay with Staphylococcus aureus [2], 2 µg/mL (≈ 4.35 µM); in the assay on Staphylococcus aureus [3], 2 µg/mL (≈ 4.35 µM); with Staphylococcus aureus [4], 2 µg/mL (≈ 4.35 µM); in the assay on Listeria monocytogenes [5] it was 2 µg/mL (≈ 4.35 µM); with Staphylococcus aureus [7], 4 µg/mL (≈ 8.71 µM). For the same compound, the result in the assay with Cell membrane and in the assay on Staphylococcus aureus [6] was Active. In addition, the minimum bactericidal concentration (MBC) was found to be 4 µg/mL (≈ 8.71 µM) with Enterococcus faecium, 8 µg/mL (≈ 17.4 µM) in the assay on Enterococcus faecalis, 4 µg/mL (≈ 8.71 µM) in the assay with Listeria monocytogenes [8] and 4 µg/mL (≈ 8.71 µM) in the assay on Staphylococcus aureus [9].
